How the values were obtained:
[1] = tested on: CEM-4; experiment: Concentration required to reduce the viability of uninfected CEM-4 cells by 50%; assay type: functional; settings: Homo sapiens
Outline: (§1)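 Cytotoxicity in uninfected CEM-4 or MT-4 cells, measured as inhibition of cell growth. The value is the concentration that lowers viability by 50%.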

[2] = tested on: CEM-4; experiment: Inhibitory concentration required to inhibit HIV-induced cytopathicity in CEM-4 cells by 50%; assay type: functional, cell-based; settings: Homo sapiens
Outline: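 CEM-4 cells infected with HIV-1 (strain HTLV-III_B/LAI). The end point is 50% inhibition of HIV-induced cytopathicity.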

[3] = tested on: E6SM; experiment: Concentration required to cause a microscopically detectable alteration of normal E6SM cell morphology; assay type: functional, cell-based; settings: Homo sapiens, read-out: IC50
Outline: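 Minimum cytotoxic concentration, read microscopically as the level that causes a detectable alteration of normal cell morphology.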

[4] = tested on: E6SM; experiment: Concentration required to reduce herpes simplex virus-1TK( B2006) inducted cytopathicity by 50% (E6SM cells); assay type: functional, cell-based; settings: Homo sapiens
Outline: (§2)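 Virus was added in the presence of compound, and the cells were incubated until cytopathic effect was scored. The value is the concentration that reduces virus-induced CPE by 50%.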

[5] = tested on: E6SM; experiment: Concentration required to reduce herpes simplex virus-1TK (F) inducted cytopathicity by 50% (E6SM cells); assay type: functional, cell-based; settings: Homo sapiens; outline: as §2
[6] = tested on: E6SM; experiment: Concentration required to reduce herpes simplex virus-1TK (KOS) inducted cytopathicity by 50% (E6SM cells); assay type: functional, cell-based; settings: Homo sapiens; outline: as §2
[7] = tested on: E6SM; experiment: Concentration required to reduce herpes simplex virus-1TK (McIntyre) inducted cytopathicity by 50% (E6SM cells); assay type: functional, cell-based; settings: Homo sapiens; outline: as §2
[8] = tested on: E6SM; experiment: Concentration required to reduce herpes simplex virus-1TK (VMW1837) inducted cytopathicity by 50% (E6SM cells); assay type: functional, cell-based; settings: Homo sapiens; outline: as §2
[9] = tested on: E6SM; experiment: Concentration required to reduce herpes simplex virus-2(196) inducted cytopathicity by 50% (E6SM cells); assay type: functional, cell-based; settings: Homo sapiens; outline: as §2
[10] = tested on: E6SM; experiment: Concentration required to reduce herpes simplex virus-2(G) inducted cytopathicity by 50% (E6SM cells); assay type: functional, cell-based; settings: Homo sapiens; outline: as §2
[11] = tested on: Vaccinia virus; experiment: Concentration required to reduce vaccinia virus-inducted cytopathicity by 50% (E6SM cells); assay type: functional, organism-based, Orthopoxvirus vaccinia; settings: Orthopoxvirus vaccinia, E6SM
[12] = tested on: Human immunodeficiency virus 1; experiment: Concentration required to inhibit by 50% human immunodeficiency virus-1 induced syncytium formation upon coculturing persistently HIV-infected HUT-78 cells with MOLT-4 cells; assay type: functional, organism-based; settings: Human immunodeficiency virus 1, MOLT-4
Outline: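 MOLT-4 (clone 8) cells at 1 × 10^6 cells/mL, cocultured with an equal number of persistently infected HUT-78/HIV-1 or HUT-78/HIV-2 cells across a range of compound concentrations. Giant cells were counted under the microscope after 24 h of cocultivation. The value is the concentration giving 50% inhibition of syncytium formation.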

[13] = tested on: HEL; experiment: Concentration required to inhibit HEL cell growth by 50%; assay type: functional, cell-based; settings: Homo sapiens
[14] = tested on: HEL; experiment: Concentration required to reduce human cytomegalo virus(AD-169) inducted cytopathicity by 50% (HEL cells); assay type: functional, cell-based; outline: as §2
[15] = tested on: HEL; experiment: Concentration required to reduce human cytomegalo virus(Davis) inducted cytopathicity by 50% (HEL cells); assay type: functional, cell-based; outline: as §2
[16] = tested on: HeLa; experiment: Concentration required to cause a microscopically detectable alteration of normal Hela cell morphology; assay type: functional, cell-based; settings: Homo sapiens
[17] = tested on: HeLa; experiment: Concentration required to reduce Coxsackie virus-inducted cytopathicity by 50% (HeLa cells); assay type: functional, cell-based; settings: Homo sapiens
[18] = tested on: HeLa; experiment: Concentration required to reduce polio-1 virus-inducted cytopathicity by 50% (HeLa cells); assay type: functional, cell-based; settings: Homo sapiens
[19] = tested on: HeLa; experiment: Concentration required to reduce vesicular stomatitis virus-inducted cytopathicity by 50% (HeLa cells); assay type: functional, cell-based; settings: Homo sapiens
[20] = tested on: MT4; experiment: Concentration required to reduce the viability of uninfected MT-4 cells by 50%; assay type: functional; settings: Homo sapiens; outline: as §1
[21] = tested on: MT4; experiment: Concentration required to inhibit human immunodeficiency virus-2 induced cytopathicity in MT-4 cells by 50%; assay type: functional, cell-based
Outline: (§3)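 MT-4 cells infected with HIV-1 (strain HTLV-III_B/LAI) or HIV-2 (strain LAV_ROD). The end point is 50% inhibition of virus-induced cytopathicity.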

[22] = tested on: Vero; experiment: Concentration required to cause a microscopically detectable alteration of normal Vero cell morphology; assay type: functional, cell-based; settings: Chlorocebus sabaeus
[23] = tested on: Vero; experiment: Concentration required to reduce Coxsackie virus-inducted cytopathicity by 50% (Vero cells); assay type: functional, cell-based; settings: Chlorocebus sabaeus
[24] = tested on: Vero; experiment: Concentration required to reduce Junin virus-inducted cytopathicity by 50% (Vero cells); assay type: functional, cell-based; settings: Chlorocebus sabaeus
[25] = tested on: Vero; experiment: Concentration required to reduce forest virus-inducted cytopathicity by 50% (Vero cells); assay type: functional, cell-based; settings: Chlorocebus sabaeus
[26] = tested on: Vero; experiment: Concentration required to reduce Tacaribe virus-inducted cytopathicity by 50% (Vero cells); assay type: functional, cell-based; settings: Chlorocebus sabaeus
[27] = tested on: Vero; experiment: Concentration required to reduce parainfluenza-3 virus-inducted cytopathicity by 50% (Vero cells); assay type: functional, cell-based; settings: Chlorocebus sabaeus
[28] = tested on: Vero; experiment: Concentration required to reduce reovirus-1 inducted cytopathicity by 50% (Vero cells); assay type: functional, cell-based; settings: Chlorocebus sabaeus
[29] = tested on: Vero; experiment: Concentration required to reduce sindbis virus-inducted cytopathicity by 50% (Vero cells); assay type: functional, cell-based; settings: Chlorocebus sabaeus
[30] = tested on: MT4; experiment: Concentration required to inhibit human immunodeficiency virus-1 induced cytopathicity in MT-4 cells by 50%; assay type: functional, cell-based; outline: as §3
[31] = tested on: E6SM; experiment: Concentration required to reduce herpes simplex virus-2(Lyons) inducted cytopathicity by 50% (E6SM cells); assay type: functional, cell-based; settings: Homo sapiens; outline: as §2
[32] = tested on: Human immunodeficiency virus 2; experiment: Concentration required to inhibit by 50% human immunodeficiency virus-2 induced syncytium formation upon coculturing persistently HIV-infected HUT-78 cells with MOLT-4 cells; settings: HUT-78, MOLT-4

O=C(O)CC(SCCCOC[C@H]1O[C@@](COCCCSC(CC(=O)O)C(=O)O)(O[C@H]2O[C@H](COCCCSC(CC(=O)O)C(=O)O)[C@@H](OCCCSC(CC(=O)O)C(=O)O)[C@H](OCCCSC(CC(=O)O)C(=O)O)[C@H]2OCCCSC(CC(=O)O)C(=O)O)[C@@H](OCCCSC(CC(=O)O)C(=O)O)[C@@H]1OCCCSC(CC(=O)O)C(=O)O)C(=O)O (some centres not stated)
CC50 [1]: > 45.1 µM | IC50 [2]: 3.02 µM | minimum cytotoxic concentration [3]: > 181 µM | IC50 [4]: > 181 µM | IC50 [5]: > 181 µM | IC50 [6]: > 181 µM | IC50 [7]: > 181 µM | IC50 [8]: > 181 µM | IC50 [9]: > 181 µM | IC50 [10]: > 181 µM | IC50 [11]: > 181 µM | IC50 [12]: 22.6 µM | IC50 [13]: > 22 µM | IC50 [14]: > 22 µM | IC50 [15]: > 22 µM | IC50 [16]: > 90 µM | IC50 [17]: > 90 µM | IC50 [18]: > 90 µM | IC50 [19]: > 90 µM | CC50 [20]: > 113 µM | IC50 [21]: 2890 nM | IC50 [22]: > 90 µM | IC50 [23]: > 90 µM | IC50 [24]: > 22 µM | IC50 [25]: > 90 µM | IC50 [26]: > 22 µM | IC50 [27]: > 90 µM | IC50 [28]: > 90 µM | IC50 [29]: > 90 µM | IC50 [30]: 180 nM | IC50 [31]: > 135 µM | IC50 [32]: 22.6 µM
